MIC, MIC50 and MIC90 data for 5 compounds are collected here from ChEMBL document CHEMBL1629597, “In vitro evaluation of the antimicrobial activity of ceftaroline against cephalosporin-resistant isolates of Streptococcus pneumoniae” (2009).

≈ marks a conversion by molar mass, not a printed value.

Common to all, as to format: functional
For assay [1], the system named is Streptococcus pneumoniae. Kind of assay: Antimicrobial activity against Streptococcus pneumoniae R6 by broth microdilution method. In outline: (§1)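 Reference broth microdilution MIC per CLSI guidelines, testing ceftaroline, penicillin, ceftriaxone and cefotaxime against susceptible laboratory strain R6 and R6 transformants. The transformants carry pbp and/or murM genes with β-lactam-resistance mutations, or genomic DNA, from donors 3191 (Hungarian clone) and 72521 (French isolate). MICs are in μg/ml.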

Assay [2] deals with Streptococcus pneumoniae. The assay can be described thus: Antimicrobial activity against Streptococcus pneumoniae by broth microdilution method.
The test system of assay [3] is Streptococcus pneumoniae. Kind of assay: Antimicrobial activity against Streptococcus pneumoniae 3191 by broth microdilution method.
For assay [4], the system named is Streptococcus pneumoniae. The assay can be described thus: Antimicrobial activity against Streptococcus pneumoniae 72521 by broth microdilution method.
For assay [5], the system named is Streptococcus pneumoniae. Kind of assay: Antimicrobial activity against Streptococcus pneumoniae R6 transformed with Streptococcus pneumoniae 3191 pbp2x gene by broth microdilution method. The essentials: as §1
The subject of assay [6] is Streptococcus pneumoniae. Kind of assay: Antimicrobial activity against Streptococcus pneumoniae R6 transformed with Streptococcus pneumoniae 3191 pbp2b, pbp1a and murM genes by broth microdilution method. The essentials:
as §1

The subject of assay [7] is Streptococcus pneumoniae. The assay can be described thus: Antimicrobial activity against Streptococcus pneumoniae R6 transformed with Streptococcus pneumoniae 3191 pbp2x and pbp1a genes by broth microdilution method. The essentials: as §1
The test system of assay [8] is Streptococcus pneumoniae. The assay can be described thus: Antimicrobial activity against Streptococcus pneumoniae R6 transformed with Streptococcus pneumoniae 72521 pbp2x and pbp2b genes by broth microdilution method. The essentials:
as §1

For assay [9], the system named is Streptococcus pneumoniae. The assay can be described thus: Antimicrobial activity against Streptococcus pneumoniae R6 transformed with Streptococcus pneumoniae 3191 pbp2x and pbp2b genes by broth microdilution method. In outline: as §1
Assay [10] has as its system Streptococcus pneumoniae. Kind of assay: Antimicrobial activity against Streptococcus pneumoniae R6 transformed with Streptococcus pneumoniae 3191 pbp2x and Streptococcus pneumoniae 72521 pbp2b genes by broth microdilution method. The essentials:
as §1

Assay [11] relates to Streptococcus pneumoniae. Kind of assay: Antimicrobial activity against Streptococcus pneumoniae R6 transformed with Streptococcus pneumoniae 72521 pbp2x, pbp1a and pbp2b genes by broth microdilution method. In outline:
as §1

Assay [12] concerns Streptococcus pneumoniae. The assay can be described thus: Antimicrobial activity against Streptococcus pneumoniae R6 transformed with Streptococcus pneumoniae 72521 pbp2x, pbp2b and Streptococcus pneumoniae 3191 pbp1a genes by broth microdilution method. The essentials: as §1
The test system of assay [13] is Streptococcus pneumoniae. Kind of assay: Antimicrobial activity against Streptococcus pneumoniae R6 transformed with Streptococcus pneumoniae 72521 genomic DNA, pbp2x, pbp1a and pbp2b genes by broth microdilution method. In outline:
as §1

Assay [14] concerns Streptococcus pneumoniae. The assay can be described thus: Antimicrobial activity against Streptococcus pneumoniae R6 transformed with Streptococcus pneumoniae 72521 pbp2x, pbp1a, pbp2b genes and Streptococcus pneumoniae 3191 genomic DNA by broth microdilution method. The essentials:
as §1

For assay [15], the system named is Streptococcus pneumoniae. Kind of assay: Antimicrobial activity against Streptococcus pneumoniae R6 transformed with Streptococcus pneumoniae 72521 pbp2x, pbp1a, pbp2b and Streptococcus pneumoniae 3191 murM genes by broth microdilution method. The essentials: as §1
Assay [16] has as its system Streptococcus pneumoniae. The assay can be described thus: Antimicrobial activity against Streptococcus pneumoniae R6 transformed with Streptococcus pneumoniae 3191 pbp2x, pbp2b, murM and Streptococcus pneumoniae 72521 pbp1a genes by broth microdilution method. In outline:
as §1

Assay [17] has as its system Streptococcus pneumoniae. The assay can be described thus: Antimicrobial activity against Streptococcus pneumoniae R6 transformed with Streptococcus pneumoniae 72521 genomic DNA, pbp2x, pbp1a, pbp2b and Streptococcus pneumoniae 3191 pbp1a genes by broth microdilution method. In outline:
as §1

Assay [18] concerns Streptococcus pneumoniae. The assay can be described thus: Antimicrobial activity against Streptococcus pneumoniae R6 transformed with Streptococcus pneumoniae 72521 murM, pbp2x, pbp2b and Streptococcus pneumoniae 3191 pbp1a genes by broth microdilution method. In outline: as §1
Assay [19] deals with Streptococcus pneumoniae. Kind of assay: Antimicrobial activity against Streptococcus pneumoniae R6 transformed with Streptococcus pneumoniae 3191 pbp2x, pbp2b, pbp1a and Streptococcus pneumoniae 72521 murM genes by broth microdilution method. In outline: as §1
Assay [20] relates to Streptococcus pneumoniae. Kind of assay: Antimicrobial activity against Streptococcus pneumoniae R6 transformed with Streptococcus pneumoniae 3191 pbp2x, pbp2b, pbp1a genes by broth microdilution method. In outline:
as §1

For assay [21], the system named is Streptococcus pneumoniae. The assay can be described thus: Antimicrobial activity against Streptococcus pneumoniae R6 transformed with Streptococcus pneumoniae 72521 pbp2x gene by broth microdilution method. The essentials:
as §1

`CC1(C)S[C@@H]2[C@H](NC(=O)[C@H](N)c3ccc(O)cc3)C(=O)N2[C@H]1C(=O)O` [AMOXICILLIN]: the MIC was at most 0.015 µg/mL in the assay with Streptococcus pneumoniae [1]; 8 µg/mL (≈ 21.9 µM) in the assay on Streptococcus pneumoniae [3]; 8 µg/mL (≈ 21.9 µM) against Streptococcus pneumoniae [4]; 0.047 µg/mL (≈ 0.129 µM) in the assay on Streptococcus pneumoniae [5]; 0.023 µg/mL (≈ 0.0629 µM) against Streptococcus pneumoniae [6]; 0.032 µg/mL (≈ 0.0876 µM) against Streptococcus pneumoniae [7]. Moreover, the minimum inhibitory concentration (MIC) turned out to be 0.094 µg/mL (≈ 0.257 µM) in the assay with Streptococcus pneumoniae [8]; 0.19 µg/mL (≈ 0.52 µM) in the assay with Streptococcus pneumoniae [9]; 0.19 µg/mL (≈ 0.52 µM) in the assay with Streptococcus pneumoniae [10]; 0.5 µg/mL (≈ 1.37 µM) with Streptococcus pneumoniae [11]; 0.75 µg/mL (≈ 2.05 µM) against Streptococcus pneumoniae [12]; 1 µg/mL (≈ 2.74 µM) against Streptococcus pneumoniae [13]. Further, the MIC came to 1 µg/mL (≈ 2.74 µM) with Streptococcus pneumoniae [14]; 1 µg/mL (≈ 2.74 µM) in the assay with Streptococcus pneumoniae [15]; 1.5 µg/mL (≈ 4.1 µM) against Streptococcus pneumoniae [16]; 1.5 µg/mL (≈ 4.1 µM) against Streptococcus pneumoniae [17]; 3 µg/mL (≈ 8.21 µM) against Streptococcus pneumoniae [18]; 4 µg/mL (≈ 10.9 µM) in the assay on Streptococcus pneumoniae [19]. The compound further displayed a minimum inhibitory concentration (MIC) against Streptococcus pneumoniae [20] of 4 µg/mL (≈ 10.9 µM). In the assay with Streptococcus pneumoniae [2], this compound showed an MIC50 of 8 µg/mL (≈ 21.9 µM). In the assay with Streptococcus pneumoniae [2], this compound yielded an MIC90 of over 8 µg/mL.
Consider `CC1(C)S[C@@H]2[C@H](NC(=O)Cc3ccccc3)C(=O)N2[C@H]1C(=O)O` [PENICILLIN G], for which the MIC against Streptococcus pneumoniae [1] is 0.015 µg/mL (≈ 0.0449 µM); in the assay with Streptococcus pneumoniae [21], 0.5 µg/mL (≈ 1.5 µM); against Streptococcus pneumoniae [3], 16 µg/mL (≈ 47.8 µM); in the assay with Streptococcus pneumoniae [4] it was 4 µg/mL (≈ 12 µM); in the assay with Streptococcus pneumoniae [5], 2 µg/mL (≈ 5.98 µM); against Streptococcus pneumoniae [6], 0.03 µg/mL (≈ 0.0897 µM). In addition, the minimum inhibitory concentration (MIC) with Streptococcus pneumoniae [7] was 2 µg/mL (≈ 5.98 µM); in the assay on Streptococcus pneumoniae [8], 0.5 µg/mL (≈ 1.5 µM); in the assay on Streptococcus pneumoniae [9] it was 1 µg/mL (≈ 2.99 µM); in the assay on Streptococcus pneumoniae [10], 2 µg/mL (≈ 5.98 µM); against Streptococcus pneumoniae [11], 0.5 µg/mL (≈ 1.5 µM); with Streptococcus pneumoniae [12] it was 1 µg/mL (≈ 2.99 µM). Besides, the minimal inhibitory concentration (MIC) in the assay with Streptococcus pneumoniae [13] came to 1 µg/mL (≈ 2.99 µM); against Streptococcus pneumoniae [14], 8 µg/mL (≈ 23.9 µM); against Streptococcus pneumoniae [15], 1 µg/mL (≈ 2.99 µM); in the assay on Streptococcus pneumoniae [16], 8 µg/mL (≈ 23.9 µM); in the assay with Streptococcus pneumoniae [17] it was 2 µg/mL (≈ 5.98 µM); against Streptococcus pneumoniae [18], 2 µg/mL (≈ 5.98 µM). In addition, the MIC against Streptococcus pneumoniae [19] was 8 µg/mL (≈ 23.9 µM); against Streptococcus pneumoniae [20], 4 µg/mL (≈ 12 µM). For the same compound, the MIC50 against Streptococcus pneumoniae [2] was determined as 8 µg/mL (≈ 23.9 µM). In addition, in the assay with Streptococcus pneumoniae [2], the MIC90 turned out to be 8 µg/mL (≈ 23.9 µM).
With `CO/N=C(\C(=O)N[C@@H]1C(=O)N2C(C(=O)O)=C(COC(C)=O)CS[C@H]12)c1csc(N)n1` [CEFOTAXIME], the MIC against Streptococcus pneumoniae [1] came out at 0.03 µg/mL (≈ 0.0659 µM); against Streptococcus pneumoniae [21], 0.06 µg/mL (≈ 0.132 µM); against Streptococcus pneumoniae [3], 4 µg/mL (≈ 8.78 µM); with Streptococcus pneumoniae [4] it was 2 µg/mL (≈ 4.39 µM); in the assay on Streptococcus pneumoniae [5] it was 0.03 µg/mL (≈ 0.0659 µM); in the assay on Streptococcus pneumoniae [6], 0.03 µg/mL (≈ 0.0659 µM). Also, the minimum inhibitory concentration (MIC) in the assay with Streptococcus pneumoniae [7] amounted to 0.06 µg/mL (≈ 0.132 µM); in the assay on Streptococcus pneumoniae [8], 0.5 µg/mL (≈ 1.1 µM); in the assay on Streptococcus pneumoniae [9] it was 0.5 µg/mL (≈ 1.1 µM); in the assay with Streptococcus pneumoniae [10], 1 µg/mL (≈ 2.2 µM); against Streptococcus pneumoniae [11] it was 2 µg/mL (≈ 4.39 µM); in the assay with Streptococcus pneumoniae [12], 2 µg/mL (≈ 4.39 µM). The MIC in the assay on Streptococcus pneumoniae [13] stood at 2 µg/mL (≈ 4.39 µM); in the assay on Streptococcus pneumoniae [14] it was 2 µg/mL (≈ 4.39 µM); against Streptococcus pneumoniae [15], 2 µg/mL (≈ 4.39 µM); in the assay with Streptococcus pneumoniae [16], 2 µg/mL (≈ 4.39 µM); in the assay on Streptococcus pneumoniae [17] it was 4 µg/mL (≈ 8.78 µM); in the assay with Streptococcus pneumoniae [18], 4 µg/mL (≈ 8.78 µM). In addition, the minimal inhibitory concentration (MIC) with Streptococcus pneumoniae [19] and in the assay on Streptococcus pneumoniae [20] was 16 µg/mL (≈ 35.1 µM) throughout. The MIC50 with Streptococcus pneumoniae [2] turned out to be 8 µg/mL (≈ 17.6 µM). Further, the MIC90 with Streptococcus pneumoniae [2] was 8 µg/mL (≈ 17.6 µM).
In the case of `CO/N=C(\C(=O)N[C@@H]1C(=O)N2C(C(=O)O)=C(CSc3nc(=O)c(O)nn3C)CS[C@H]12)c1csc(N)n1` [CEFTRIAXONE], the MIC was found to be 0.03 µg/mL (≈ 0.0541 µM) with Streptococcus pneumoniae [1]; 0.5 µg/mL (≈ 0.902 µM) in the assay with Streptococcus pneumoniae [21]; 8 µg/mL (≈ 14.4 µM) against Streptococcus pneumoniae [3]; 4 µg/mL (≈ 7.21 µM) against Streptococcus pneumoniae [4]; 2 µg/mL (≈ 3.61 µM) with Streptococcus pneumoniae [5]; 0.06 µg/mL (≈ 0.108 µM) in the assay with Streptococcus pneumoniae [6]. The MIC with Streptococcus pneumoniae [7] stood at 2 µg/mL (≈ 3.61 µM); against Streptococcus pneumoniae [8], 1 µg/mL (≈ 1.8 µM); in the assay with Streptococcus pneumoniae [9], 1 µg/mL (≈ 1.8 µM); against Streptococcus pneumoniae [10] it was 2 µg/mL (≈ 3.61 µM); against Streptococcus pneumoniae [11] it was 0.5 µg/mL (≈ 0.902 µM); in the assay on Streptococcus pneumoniae [12], 2 µg/mL (≈ 3.61 µM). The MIC amounted to 0.5 µg/mL (≈ 0.902 µM) against Streptococcus pneumoniae [13]; 2 µg/mL (≈ 3.61 µM) in the assay with Streptococcus pneumoniae [14]; 1 µg/mL (≈ 1.8 µM) in the assay with Streptococcus pneumoniae [15]; 4 µg/mL (≈ 7.21 µM) against Streptococcus pneumoniae [16]; 2 µg/mL (≈ 3.61 µM) in the assay with Streptococcus pneumoniae [17]; 4 µg/mL (≈ 7.21 µM) in the assay with Streptococcus pneumoniae [18]. Besides, the figures for the MIC in the assay with Streptococcus pneumoniae [19] and with Streptococcus pneumoniae [20] were 8 µg/mL (≈ 14.4 µM) and 4 µg/mL (≈ 7.21 µM), respectively. Besides, in the assay on Streptococcus pneumoniae [2], the MIC50 amounted to 8 µg/mL (≈ 14.4 µM). For the same compound, in the assay with Streptococcus pneumoniae [2], the MIC90 came out at 8 µg/mL (≈ 14.4 µM).
Consider `C[C@@H](O)[C@H]1C(=O)N2C(C(=O)O)=C(S[C@@H]3CN[C@H](C(=O)N(C)C)C3)[C@H](C)[C@H]12` [MEROPENEM], for which, in the assay on Streptococcus pneumoniae [2], the MIC50 was 1 µg/mL (≈ 2.61 µM) and the MIC90 was found to be 2 µg/mL (≈ 5.22 µM).
